The record followed here is ChEMBL document CHEMBL5390247, “Aryl azoles based scaffolds for disrupting tumor microenvironment” (Bioorg Med Chem, 2023).

The structures appear in SMILES notation. Active and inactive are the calls of the source. The rule behind the calls is not given here. Where only a bound is given, the exact number is not on record here.

Data set [1] in a line: Toxicity against interferon gamma-stimulated human THP-1 monocyte cells co-cultured with human HT-29 cells assessed as reduction in cell viability at 100 uM incubated for 48 hrs by flow cytometry analysis. In kind it is cell-based. To be noted: thp-1, 48 h. In outline:
(§1)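 HT-29 cells at 10^5/well seeded and grown 24 h. Medium then replaced with medium containing IFN-γ (10 ng/ml), 5 × 10^5 THP-1 cells/well and compound at 100 µM; DMSO used as control. After 48 h, THP-1 cells collected from supernatant and cancer cells by trypsinisation. Both fixed in 4% paraformaldehyde and counted by flow cytometry relative to control.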
(In general: In flow cytometry, cells or beads pass a laser one at a time.)

Data set [2] relates to HT-29. Description: Immunomodulatory activity in human HT-29 cells co-cultured with interferon gamma-stimulated THP-1 cells assessed as cell viability at 100 uM incubated for 48 hrs by flow cytometry analysis relative to control. In kind it is functional. To be noted: read-out: Activity. In short, it runs like this: as §1
Data set [3] relates to HT-29. Put plainly: Immunomodulatory activity in human HT-29 cells co-cultured with interferon gamma-stimulated THP-1 cells assessed as relative CD-47 protein expression in membrane at 100 uM incubated for 48 hrs by flow cytometry analysis relative to control. In kind it is functional.
Data set [4] deals with HT-29. Put plainly: Immunomodulatory activity in human HT-29 cells co-cultured with interferon gamma-stimulated THP-1 cells assessed as relative PD-L1 protein expression in membrane at 100 uM incubated for 48 hrs by flow cytometry analysis relative to control. Format: functional.
In data set [5] the test system is HT-29. Description: Antiproliferative activity against human HT-29 cells assessed as relative PD-L1 protein expression in membrane at 100 uM incubated for 48 hrs by flow cytometry analysis relative to control. Format: functional.
The subject of data set [6] is HT-29. Put plainly: Antiproliferative activity against human HT-29 cells assessed as relative PD-L1 protein expression in whole cell at 100 uM incubated for 48 hrs by flow cytometry analysis relative to control. Format: functional.
The test system of data set [7] is HT-29. Description: Antiproliferative activity against human HT-29 cells assessed as relative c-Myc protein expression at 100 uM incubated for 48 hrs by flow cytometry analysis relative to control. In kind it is functional.
Data set [8] has as its system HT-29. Description: Antiproliferative activity against human HT-29 cells assessed as relative VEGFR-2 protein expression in membrane at 100 uM incubated for 48 hrs by flow cytometry analysis relative to control. Format: functional.
Data set [9] relates to HT-29. Put plainly: Antiproliferative activity against human HT-29 cells assessed as relative VEGFR-2 protein expression in whole cell at 100 uM incubated for 48 hrs by flow cytometry analysis relative to control. Format: functional.
Data set [10] relates to HT-29. Put plainly: Immunomodulatory activity in human HT-29 cells co-cultured with interferon gamma-stimulated THP-1 cells assessed as inhibition of cell growth at 100 uM incubated for 48 hrs by flow cytometry analysis relative to control. In kind it is functional. In short, it runs like this:
as §1

The subject of data set [11] is HT-29. Description: Immunomodulatory activity in human HT-29 cells co-cultured with interferon gamma-stimulated THP-1 cells assessed as reduction in number of cells at 100 uM incubated for 48 hrs. In kind it is functional, cell-based. In short, it runs like this: as §1
Data set [12] deals with HT-29. Description: Immunomodulatory activity in human HT-29 cells co-cultured with interferon gamma-stimulated THP-1 cells assessed as induction of morphological changes by measuring cell shrinkage at 100 uM incubated for 48 hrs. In kind it is functional, cell-based. In short, it runs like this:
(§2)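 HT-29 cells co-cultured with IFN-γ-stimulated THP-1 cells and treated 48 h with compounds at 100 µM, with DMSO as control. Cell shrinkage and rounded morphology assessed by microscopy images.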

Data set [13] deals with HT-29. Put plainly: Immunomodulatory activity in human HT-29 cells co-cultured with interferon gamma-stimulated THP-1 cells assessed as induction of morphological changes by measuring rounded cell morphology at 100 uM incubated for 48 hrs. In kind it is functional, cell-based. In outline: as §2

As for `Cc1ccc(Cn2cc(-c3cccc(N)c3)nn2)cc1`, the Activity entry is on record as “Non-Toxic” in data set [1], 101% in the data set on HT-29 [3] and 144% in the data set with HT-29 [4]. Also, the viability at 100 µM in the data set with HT-29 [2] is 73%.
The inhibition is the change of the read-out against control, counted positive when it falls. As for `O=[N+]([O-])c1cccc(-c2nnn(Cc3cccc(Br)c3)n2)c1`, the Activity result was “Non-Toxic” in [1]; >100% with HT-29 [5]; 88% in the data set with HT-29 [6]; 76% with HT-29 [7]; 100% with HT-29 [8]; 60% in the data set on HT-29 [9]. Also, the Activity in the data set with HT-29 [3] is 93%; with HT-29 [4], 106%. The viability at 100 µM with HT-29 [2] came to 31%. Besides, the inhibition at 100 µM in the data set on HT-29 [10] is > 70%.
Consider `O=[N+]([O-])c1cccc(-c2nnn(Cc3cccc(Cl)c3)n2)c1`, for which the Activity entry is “Non-Toxic” in data set [1]; >100% in the data set with HT-29 [5]; 90% in the data set with HT-29 [6]; >100% in the data set with HT-29 [7]; 97% in the data set on HT-29 [8]; >100% in the data set on HT-29 [9]. Also, the Activity in the data set with HT-29 [3] worked out at 95%; in the data set on HT-29 [4], 136%. The viability at 100 µM in the data set with HT-29 [2] stood at 90%.
Turning to `COc1ccc(Cn2cc(-c3cccc(N)c3)nn2)cc1`, the Activity entry is “Non-Toxic” in data set [1], 82% with HT-29 [3] and 113% in the data set with HT-29 [4]. In the data set on HT-29 [2], the viability at 100 µM was 40%.
Take `Nc1cccc(-c2cn(Cc3cccc(Br)c3)nn2)c1`: the figures for the Activity result (in data set [1]; in the data set with HT-29 [3]; in the data set on HT-29 [4]) were “Non-Toxic”, 95% and 137%, respectively. Besides, in the data set with HT-29 [2], the viability at 100 µM turned out to be 9%. In addition, the inhibition at 100 µM in the data set with HT-29 [10] was > 90%.
Regarding `COc1ccc(Cn2nnc(-c3cccc([N+](=O)[O-])c3)n2)cc1`, the Activity result in data set [1] is “Non-Toxic”; in the data set on HT-29 [5], 84%; in the data set on HT-29 [6] it was 89%; in the data set with HT-29 [7], >100%; in the data set with HT-29 [8] it was 88%; in the data set on HT-29 [9], 39%. In addition, the Activity with HT-29 [3] is 96%; in the data set with HT-29 [4], 102%. In addition, the viability at 100 µM in the data set with HT-29 [2] came out at 35%. For the same molecule, the outcome in the data set on HT-29 [11], in the data set on HT-29 [12] and with HT-29 [13] was Active.
Consider `Cc1ccccc1Cn1nnc(-c2cccc([N+](=O)[O-])c2)n1`, for which the Activity result is “Non-Toxic” in data set [1]; 64% in the data set with HT-29 [5]; 94% in the data set on HT-29 [6]; 91% in the data set with HT-29 [7]; >100% in the data set on HT-29 [8]; 72% in the data set on HT-29 [9]. In addition, the Activity in the data set on HT-29 [3] was determined as 75%; in the data set with HT-29 [4] it was 165%. The viability at 100 µM in the data set on HT-29 [2] was 56%.
For the molecule `Cc1ccc(Cn2nnc(-c3cccc([N+](=O)[O-])c3)n2)cc1`, the Activity entry in [1] is on record as “Non-Toxic”; in the data set with HT-29 [5], 63%; with HT-29 [6] it was 92%; in the data set on HT-29 [7], 78%; with HT-29 [8] it was >100%; in the data set on HT-29 [9] it was 65%. The Activity in the data set on HT-29 [3] turned out to be 88%; in the data set on HT-29 [4] it was 168%. Moreover, the viability at 100 µM in the data set on HT-29 [2] was 22%. In addition, the inhibition at 100 µM in the data set on HT-29 [10] was > 70%.
As for `COc1cccc(Cn2nnc(-c3cccc(N)c3)n2)c1`, the Activity entry is “Non-Toxic” in [1]; >100% in the data set with HT-29 [5]; >100% in the data set with HT-29 [6]; 86% with HT-29 [7]; 76% in the data set with HT-29 [8]; >100% in the data set with HT-29 [9]. Also, the Activity with HT-29 [3] came to 78%; in the data set with HT-29 [4], 84%. The viability at 100 µM in the data set with HT-29 [2] was 66%. Also, the result with HT-29 [11], in the data set on HT-29 [12] and in the data set on HT-29 [13] was Active.
For the molecule `COc1ccccc1Cn1nnc(-c2cccc([N+](=O)[O-])c2)n1`, the Activity result in data set [1] was “Non-Toxic”; in the data set with HT-29 [5] it was 89%; with HT-29 [6], 92%; with HT-29 [7], 86%; with HT-29 [8], >100%; in the data set on HT-29 [9] it was 55%. In addition, the Activity in the data set on HT-29 [3] is given as 85%; in the data set on HT-29 [4], 93%. The viability at 100 µM with HT-29 [2] was found to be 65%. In addition, the result in the data set on HT-29 [11], with HT-29 [12] and in the data set with HT-29 [13] was Active.
As for `O=[N+]([O-])c1cccc(-c2nnn(Cc3ccccc3Br)n2)c1`, the Activity result in data set [1] was “Non-Toxic”; with HT-29 [5] it was >100%; in the data set with HT-29 [6] it was 97%; with HT-29 [7] it was 90%; in the data set with HT-29 [8], >100%; with HT-29 [9], 75%. The values for the Activity in the data set with HT-29 [3] and in the data set on HT-29 [4] were 85% and 94%, respectively. Further, the viability at 100 µM with HT-29 [2] came out at 43%.
For `Cc1ccccc1Cn1nnc(-c2cccc(N)c2)n1`, the Activity result in data set [1] is given as “Non-Toxic”; with HT-29 [3], 75%; in the data set with HT-29 [4], 103%. Besides, the viability at 100 µM with HT-29 [2] is 25%. Also, in the data set on HT-29 [10], the inhibition at 100 µM is > 70%.
For `COc1cccc(Cn2cc(-c3cccc(N)c3)nn2)c1`, the Activity result in [1] is listed as “Non-Toxic”; in the data set on HT-29 [3], 89%; with HT-29 [4], 113%. In addition, in the data set with HT-29 [2], the viability at 100 µM turned out to be 33%.
For the molecule `Nc1cccc(-c2cn(Cc3ccccc3Br)nn2)c1`, the Activity result in data set [1] is reported as “Non-Toxic”; with HT-29 [3], 75%; with HT-29 [4] it was 110%. Further, in the data set with HT-29 [2], the viability at 100 µM was 35%.
On the same counts, the results for `Nc1cccc(-c2nnn(Cc3ccccc3)n2)c1` are “Non-Toxic”, 104%, 104% and 64%.
On the same counts, the results for `Cc1ccccc1Cn1cc(-c2cccc(N)c2)nn1` are “Non-Toxic”, 87%, 120% and 74%.
On to `COc1ccccc1Cn1nnc(-c2cccc(N)c2)n1`, for which the Activity entry in data set [1] is on record as “Non-Toxic”; with HT-29 [5] it was 97%; with HT-29 [6], >100%; in the data set with HT-29 [7], 97%; in the data set on HT-29 [8] it was 99%; in the data set with HT-29 [9], >100%. Besides, the Activity stood at 77% in the data set on HT-29 [3] and 92% in the data set on HT-29 [4]. In addition, in the data set with HT-29 [2], the viability at 100 µM turned out to be 54%. In addition, the outcome in the data set with HT-29 [11], with HT-29 [12] and with HT-29 [13] was Active.
Regarding `Nc1cccc(-c2cn(Cc3ccccc3)nn2)c1`, the Activity result is on record as “Non-Toxic” in data set [1], 103% with HT-29 [3] and 109% in the data set on HT-29 [4]. Also, in the data set on HT-29 [2], the viability at 100 µM amounted to 78%.
On the same counts, the results for `Cc1cccc(Cn2cc(-c3cccc(N)c3)nn2)c1` are “Non-Toxic”, 86%, 114% and 44%.
As to `COc1ccccc1Cn1cc(-c2cccc(N)c2)nn1`, the results for the Activity result (in data set [1]; in the data set on HT-29 [3]; in the data set with HT-29 [4]) were “Non-Toxic”, 62% and 114%, respectively. For the same molecule, the viability at 100 µM in the data set on HT-29 [2] stood at 62%.
With `Cc1cccc(Cn2nnc(-c3cccc([N+](=O)[O-])c3)n2)c1`, the Activity result is reported as “Non-Toxic” in [1]; 65% in the data set with HT-29 [5]; 97% in the data set with HT-29 [6]; 89% in the data set with HT-29 [7]; >100% in the data set with HT-29 [8]; 84% in the data set with HT-29 [9]. The Activity in the data set on HT-29 [3] was found to be 73%; in the data set with HT-29 [4], 166%. The viability at 100 µM in the data set on HT-29 [2] was 42%.
For `O=[N+]([O-])c1cccc(-c2nnn(Cc3ccccc3)n2)c1`, the Activity result in data set [1] was “Non-Toxic”; with HT-29 [5], 66%; with HT-29 [6], >100%; in the data set with HT-29 [7], 82%; in the data set on HT-29 [8], >100%; with HT-29 [9] it was >100%. Also, the Activity in the data set with HT-29 [3] is reported as 71%; with HT-29 [4], 150%. The viability at 100 µM in the data set on HT-29 [2] stood at 32%.
